Experimental data taken from article PMC4839290 (Journal of medicinal chemistry, 2015).
Entries after “also recorded” stand apart in the source; their conditions may differ.

Assays:
human mGlu1 WT receptor [1] = molecular target: T1, human mGlu1 WT receptor (Homo sapiens, UniProt Q13255); test: Calcium mobilization mGlu1 assay; assay type: cell-based
[2] = tested on: CA3 pyramidal cell body layer in a mouse hippocampal slice preparation; test: Extracellular recording of spontaneous spike
Summary of the method: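 Hippocampal slices with extracellular recording from the CA3 pyramidal cell body layer. Frequency of spontaneous activity was tracked before, during and after bath application and washout of test compound (10 μM) or DHPG (50 μM, positive control). Each was compared with baseline by paired t test, n = 6 per treatment.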

[3] = In vitro intrinsic and hepatic clearance, human; assay type: in vitro ADME
[4] = In vitro intrinsic and hepatic clearance, rat; assay type: in vitro ADME
[5] = Plasma free fraction, human plasma; assay type: in vitro ADME
[6] = Plasma free fraction, rat plasma; assay type: in vitro ADME
Male C57Bl/6 mice = test: Behavioral convulsions, modified Racine score; assay type: in vivo; conditions: for behavioral convulsions (modified Racine score 0–5): 10% Tween 80, monitored 3 h, n = 3
Summary of the method: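 Male C57Bl/6 mice (25–30 g) got a single ip dose of test compound (100 mg/kg) or a reference mGlu5 ago-PAM (1 or 3 mg/kg). Behavior was watched continuously for 3 h and convulsions were scored on a modified Racine scale (0–5).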

hmGlu4 = hmGlu4 (Homo sapiens, UniProt Q14833); test: Calcium mobilization assay, mGlu4 PAM activity; assay type: cell-based; conditions: n = 3 in triplicate
Chain of hmGlu4 (Q14833 33-912): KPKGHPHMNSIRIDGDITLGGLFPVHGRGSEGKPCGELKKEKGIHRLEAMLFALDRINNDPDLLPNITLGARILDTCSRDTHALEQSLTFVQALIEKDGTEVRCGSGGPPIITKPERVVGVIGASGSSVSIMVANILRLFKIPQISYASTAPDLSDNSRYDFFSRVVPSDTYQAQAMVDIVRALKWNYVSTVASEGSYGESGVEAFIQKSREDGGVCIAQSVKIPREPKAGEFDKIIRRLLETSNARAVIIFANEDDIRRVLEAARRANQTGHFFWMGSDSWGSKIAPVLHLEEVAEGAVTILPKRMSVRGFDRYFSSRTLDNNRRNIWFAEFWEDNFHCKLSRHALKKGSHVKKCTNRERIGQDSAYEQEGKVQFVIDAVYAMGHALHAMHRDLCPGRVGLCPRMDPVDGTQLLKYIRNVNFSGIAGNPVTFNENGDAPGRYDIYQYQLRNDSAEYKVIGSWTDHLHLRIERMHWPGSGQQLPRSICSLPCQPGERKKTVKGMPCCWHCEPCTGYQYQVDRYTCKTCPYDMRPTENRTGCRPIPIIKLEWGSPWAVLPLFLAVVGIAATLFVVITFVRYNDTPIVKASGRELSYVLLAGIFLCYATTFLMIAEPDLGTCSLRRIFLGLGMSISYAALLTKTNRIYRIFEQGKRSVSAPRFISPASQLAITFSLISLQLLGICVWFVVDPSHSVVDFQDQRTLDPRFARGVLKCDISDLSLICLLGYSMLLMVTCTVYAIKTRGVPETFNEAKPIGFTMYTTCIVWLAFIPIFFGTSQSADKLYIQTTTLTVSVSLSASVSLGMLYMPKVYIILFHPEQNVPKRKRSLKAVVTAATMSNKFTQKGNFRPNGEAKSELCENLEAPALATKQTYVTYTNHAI

mGlu2 = test: Standard fold-shift selectivity assay; assay type: cell-based; conditions: 10 μM compound
[7] = tested on: human mGlu1 mutant receptors (P729T, A683E, Y632H, P1014S); assay type: cell-based; conditions: noted at compound concentrations above 1 μM
rat mGlu1 WT receptors = rat mGlu1 WT receptors (Rattus norvegicus, UniProt P23385); test: Calcium mobilization concentration-response curves on rat mGlu1; assay type: cell-based
Chain of rat mGlu1 WT receptors (P23385 19-1199): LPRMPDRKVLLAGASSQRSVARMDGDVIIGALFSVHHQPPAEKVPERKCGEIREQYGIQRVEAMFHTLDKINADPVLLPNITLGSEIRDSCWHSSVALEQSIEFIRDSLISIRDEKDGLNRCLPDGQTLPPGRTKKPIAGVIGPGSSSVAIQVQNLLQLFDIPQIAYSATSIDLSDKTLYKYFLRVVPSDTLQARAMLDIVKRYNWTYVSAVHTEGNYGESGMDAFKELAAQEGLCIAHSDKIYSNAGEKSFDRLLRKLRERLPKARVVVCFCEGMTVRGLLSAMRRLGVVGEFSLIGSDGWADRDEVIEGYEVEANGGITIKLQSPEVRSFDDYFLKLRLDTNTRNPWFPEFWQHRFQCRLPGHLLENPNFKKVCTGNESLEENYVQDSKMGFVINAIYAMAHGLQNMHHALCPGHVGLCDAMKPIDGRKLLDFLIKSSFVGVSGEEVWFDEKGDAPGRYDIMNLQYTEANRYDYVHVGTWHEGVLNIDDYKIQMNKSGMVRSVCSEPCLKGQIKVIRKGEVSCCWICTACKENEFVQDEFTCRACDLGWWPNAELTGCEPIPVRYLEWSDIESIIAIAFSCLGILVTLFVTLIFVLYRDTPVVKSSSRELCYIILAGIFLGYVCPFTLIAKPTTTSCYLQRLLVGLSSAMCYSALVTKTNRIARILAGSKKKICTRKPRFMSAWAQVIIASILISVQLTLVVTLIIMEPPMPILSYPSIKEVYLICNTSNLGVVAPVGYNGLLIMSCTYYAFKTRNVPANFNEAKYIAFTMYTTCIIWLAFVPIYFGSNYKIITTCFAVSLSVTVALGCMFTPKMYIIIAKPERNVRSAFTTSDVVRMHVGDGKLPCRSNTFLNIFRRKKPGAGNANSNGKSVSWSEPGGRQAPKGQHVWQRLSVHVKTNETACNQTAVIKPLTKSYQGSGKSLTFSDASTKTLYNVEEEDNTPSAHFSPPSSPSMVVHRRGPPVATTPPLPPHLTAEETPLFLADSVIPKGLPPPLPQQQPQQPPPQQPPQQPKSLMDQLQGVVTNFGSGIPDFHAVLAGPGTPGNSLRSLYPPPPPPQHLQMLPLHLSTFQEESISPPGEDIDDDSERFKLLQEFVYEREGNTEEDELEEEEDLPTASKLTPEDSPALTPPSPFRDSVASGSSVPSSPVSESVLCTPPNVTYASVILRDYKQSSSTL

[8] = Ex vivo metabolism/stability in human plasma; assay type: in vitro ADME; conditions: 10 μM incubation, 37 °C, 4 h, mass spectrometry
Summary of the method: (§1)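 Test compound at 10 μM incubation concentration in rat or human plasma at 37 °C. Samples were taken at 0 and 4 h and analysed by mass spectrometry for remaining parent and for metabolites formed.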

[9] = Ex vivo metabolism/stability in rat plasma; assay type: in vitro ADME; conditions: 10 μM incubation, 37 °C, 4 h, mass spectrometry
Summary of the method: as §1

Rat iv PK = assay type: in vivo; conditions: rat iv PK (0.2 mg/kg)
human mGlu1 WT receptor [10] = molecular target: T1, human mGlu1 WT receptor; test: Fold-shift of glutamate concentration-response curve, human mGlu1 WT cells; assay type: cell-based; conditions: 10 μM compound

T1 sequence (Q13255 19-1194): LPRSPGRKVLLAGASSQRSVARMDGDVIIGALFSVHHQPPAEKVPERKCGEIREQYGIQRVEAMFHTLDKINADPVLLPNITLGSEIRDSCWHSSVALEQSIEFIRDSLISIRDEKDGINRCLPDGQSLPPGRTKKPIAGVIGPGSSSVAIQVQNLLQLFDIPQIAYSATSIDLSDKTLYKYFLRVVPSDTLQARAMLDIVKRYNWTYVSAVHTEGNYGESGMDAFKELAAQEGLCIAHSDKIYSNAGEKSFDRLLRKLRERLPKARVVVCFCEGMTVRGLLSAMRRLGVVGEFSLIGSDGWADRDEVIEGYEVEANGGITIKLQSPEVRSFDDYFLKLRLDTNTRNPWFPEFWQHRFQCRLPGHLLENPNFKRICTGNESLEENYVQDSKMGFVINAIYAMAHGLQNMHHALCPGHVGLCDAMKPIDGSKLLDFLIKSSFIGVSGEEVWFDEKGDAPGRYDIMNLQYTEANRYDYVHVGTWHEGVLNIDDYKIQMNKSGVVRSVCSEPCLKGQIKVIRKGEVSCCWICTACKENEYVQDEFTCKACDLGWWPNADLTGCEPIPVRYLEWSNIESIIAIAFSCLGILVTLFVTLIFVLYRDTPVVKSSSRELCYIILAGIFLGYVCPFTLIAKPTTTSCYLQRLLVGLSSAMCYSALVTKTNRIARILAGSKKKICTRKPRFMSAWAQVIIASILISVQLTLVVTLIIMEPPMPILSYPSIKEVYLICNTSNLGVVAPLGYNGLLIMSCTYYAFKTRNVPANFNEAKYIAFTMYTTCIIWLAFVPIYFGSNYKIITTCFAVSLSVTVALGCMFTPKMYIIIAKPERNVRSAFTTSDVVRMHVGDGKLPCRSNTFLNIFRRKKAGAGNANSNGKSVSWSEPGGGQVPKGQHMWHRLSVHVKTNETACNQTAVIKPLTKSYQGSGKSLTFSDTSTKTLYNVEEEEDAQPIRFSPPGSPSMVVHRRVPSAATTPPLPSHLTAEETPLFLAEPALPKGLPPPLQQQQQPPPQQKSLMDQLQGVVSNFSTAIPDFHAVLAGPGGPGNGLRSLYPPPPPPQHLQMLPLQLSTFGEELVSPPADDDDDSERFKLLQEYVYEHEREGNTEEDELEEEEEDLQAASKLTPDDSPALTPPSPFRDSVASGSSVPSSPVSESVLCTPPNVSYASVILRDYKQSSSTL

SMILES: O=C(Nc1ccc(N2C(=O)c3ccccc3C2=O)c(Cl)c1)c1cc2ccccc2o1 [10m]
- mGlu1 PAM activity in words (human mGlu1 WT receptor [1]): inactive

SMILES: N[C@H](C(=O)O)c1cc(O)cc(O)c1 [DHPG, S-3,5-dihydroxyphe-nylglycine, reference compound]
- induction of epileptiform activity in CA3 ([2]; 50 μM, positive control): induced marked epileptiform activity

SMILES: O=C(Nc1ccc(N2C(=O)c3ccccc3C2=O)c(Cl)c1)c1coc2ccccc12 [10n]
- mGlu1 PAM activity in words (human mGlu1 WT receptor [1]): inactive

SMILES: O=C(Nc1ccc(N2C(=O)c3cccc(Cl)c3C2=O)c(Cl)c1)c1ncccc1Cl [compound 8, reference compound]
- human CLINT [3]: 17.2 mL/min/kg
- rat CLINT [4]: 39.9 mL/min/kg
- human fu plasma [5]: unstable
- rat fu plasma [6]: unstable

SMILES: C[C@@H](NC(=O)c1ccc(C#Cc2cccc(F)c2)cn1)C(C)(C)O [compound 18, (R)-5-((3-fluorophenyl)ethynyl)-N-(3-hydroxy-3-methylbutan-2-yl)picolinamide, reference compound]
- time of peak convulsion responses after administration (Male C57Bl/6 mice; 1 or 3 mg/kg ip): approximately 5 min
- behavioral convulsions (modified Racine score 0–5) (Male C57Bl/6 mice; 1 or 3 mg/kg ip): severe, dose-dependent behavioral manifestations of seizure activity; also recorded: Severe, dose-dependent behavioral convulsions

SMILES: O=C(Nc1ccc(N2C(=O)c3ccccc3C2=O)c(Cl)c1)c1ncco1 [9e]
- mGlu1 PAM activity in words (human mGlu1 WT receptor [1]): inactive

SMILES: Cc1ccoc1C(=O)Nc1ccc(N2C(=O)c3cccc(Cl)c3C2=O)c(Cl)c1 [17c, N-(3-Chloro-4-(4-chloro-1,3-dioxoisoindolin-2-yl)phenyl)-3-methylfuran-2-carboxamide]
- hmGlu4 pEC50 (±SEM) (hmGlu4): 5.94 ± 0.22

SMILES: O=C(Nc1ccc(N2C(=O)c3ccccc3C2=O)c(Cl)c1)c1cnco1 [9d]
- mGlu1 PAM activity in words (human mGlu1 WT receptor [1]): inactive

SMILES: Cc1ccoc1C(=O)Nc1ccc(N2C(=O)c3cccc(F)c3C2=O)c(Cl)c1 [17e, N-(3-Chloro-4-(4-fluoro-1,3-dioxoisoindolin-2-yl)phenyl)-3-methylfuran-2-carboxamide]
- hmGlu4 pEC50 (±SEM) (hmGlu4): 5.95 ± 0.16
- fold shift of glutamate CRC at mGlu2 (mGlu2): < 2 fold
- ago-PAM activity across all four mutants [7]: ≤ 40%
- human CLHEP [3]: 2.70 mL/min/kg
- human CLINT [3]: 3.10 mL/min/kg
- rat CLHEP [4]: 52.3 mL/min/kg
- rat CLINT [4]: 207 mL/min/kg
- induction of epileptiform activity in CA3 ([2]; 10 μM bath application): did not induce epileptiform activity; also recorded: does not induce epileptiform activity
- behavioral convulsions (modified Racine score 0–5) (Male C57Bl/6 mice; 100 mg/kg ip): no measurable behavioral disturbances at any time point; also recorded: no adverse effects

SMILES: Cc1ccoc1C(=O)Nc1ccc(N2C(=O)c3ccc(Cl)cc3C2=O)c(Cl)c1 [17d, N-(3-Chloro-4-(5-chloro-1,3-dioxoisoindolin-2-yl)phenyl)-3-methylfuran-2-carboxamide]
- rat mGlu1 pEC50 (rat mGlu1 WT receptors): 6.95 ± 0.13
- human CLINT [3]: 2.90 mL/min/kg
- rat CLHEP [4]: 17.2 mL/min/kg
- rat CLINT [4]: 22.8 mL/min/kg
- human fu plasma [5]: unstable
- rat fu plasma [6]: unstable
- parent compound remaining in human plasma [8]: no parent 17d remains
- parent compound remaining in rat plasma [9]: no parent 17d remains
- behavioral convulsions (modified Racine score 0–5) (Male C57Bl/6 mice; 100 mg/kg ip): no measurable behavioral disturbances at any time point; also recorded: no adverse effects

SMILES: Cc1ccoc1C(=O)Nc1ccc(N2C(=O)c3ccncc3C2=O)c(Cl)c1 [17g, N-(3-Chloro-4-(1,3-dioxo-1,3-dihydro-2H-pyrrolo[3,4-c]-pyridin-2-yl)phenyl)-3-methylfuran-2-carboxamide]
- rat mGlu1 pEC50 (rat mGlu1 WT receptors): 6.95 ± 0.15
- human CLINT [3]: 167 mL/min/kg
- rat CLHEP [4]: 59.7 mL/min/kg
- rat CLINT [4]: 405 mL/min/kg
- human fu plasma [5]: unstable
- CLp (Rat iv PK): 382 mL/min/kg
- clearance (Rat iv PK; rat, plasma, iv, 0.2 mg/kg, CLp): 283 mL/min/kg
- behavioral convulsions (modified Racine score 0–5) (Male C57Bl/6 mice; 100 mg/kg ip): no measurable behavioral disturbances at any time point; also recorded: no adverse effects

SMILES: Cc1ccoc1C(=O)Nc1ccc(N2C(=O)c3ccc(F)cc3C2=O)c(Cl)c1 [17f, N-(3-Chloro-4-(5-fluoro-1,3-dioxoisoindolin-2-yl)phenyl)-3-methylfuran-2-carboxamide]
- agonism at the highest concentration (human mGlu1 WT receptor [10]): < 20%

SMILES: O=C(Nc1nc(C(F)(F)F)co1)C1c2ccccc2Oc2ccccc21 [compound 5, reference compound]
- human CLINT [3]: 262 mL/min/kg
- rat CLHEP [4]: 63.3 mL/min/kg
- rat CLINT [4]: 661 mL/min/kg
- behavioral convulsions (modified Racine score 0–5) (Male C57Bl/6 mice; 100 mg/kg ip): no adverse effects

SMILES: O=C(Nc1ccc(N2C(=O)c3ccccc3C2=O)c(Cl)c1)C1CCCO1 (stereo not drawn) [9n]
- mGlu1 PAM activity in words (human mGlu1 WT receptor [1]): inactive

SMILES: O=C(Nc1ccc(N2C(=O)c3ccccc3C2=O)c(Cl)c1)c1cncs1 [9i]
- mGlu1 PAM activity in words (human mGlu1 WT receptor [1]): inactive
